ChEMBL document CHEMBL1129614, “Antitumor benzothiazoles. 3. Synthesis of 2-(4-aminophenyl)benzothiazoles and evaluation of their activities against breast cancer cell lines in vitro and in vivo” (J Med Chem, 1996)

Tests used:
MDA-MB-468 [1] = assay: In vitro inhibitory activity against mammary carcinoma MDA 468 cell lines; type: functional, cell-based; details: Homo sapiens
How it was run: (§1)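 MDA 468 cells kept in RPMI 1640 with 10% FBS and antibiotics under 5% CO2. They were seeded at 2.5-3 × 10² per well and left 4 h to attach. Drug from 10 mM DMSO stocks was diluted to 1 pM–100 µM final (DMSO ≤0.25%), n = 8, and incubated 10 days. MTT was added for 4 h, formazan solubilized in DMSO/glycine buffer, and A550 read as a measure of viable cells.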

MCF7 [2] = assay: In vitro inhibitory activity against mammary carcinoma MCF-7 cell lines; type: functional, cell-based; details: Homo sapiens
How it was run: (§2)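 Cells kept in RPMI 1640 with 10% FBS, penicillin and streptomycin, under 5% CO2, and subcultured twice weekly in log phase. They were seeded at 2.5-3 × 10² per well and left 4 h to adhere. Drug from 10 mM DMSO stocks was given at 1 pM–100 µM final (DMSO ≤0.25%), n = 8, for 7 days. MTT was added for 4 h, formazan dissolved in DMSO/glycine buffer, and absorbance read at 550 nm as viable cell number.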

A2780 = assay: In vitro cytotoxicity against A2780 human ovarian cancer cell line; type: functional, cell-based
A204 = assay: In vitro cytotoxicity against A204 human rhabdomyosarcoma cancer cell line; type: functional, cell-based
DU-145 = assay: In vitro cytotoxicity against DU-145 human prostate cancer cell line; type: functional, cell-based; how it was run: as §2
HT-29 = assay: In vitro cytotoxicity against HT-29 human colon cancer cell line; type: functional, cell-based
IGR-37 cell line = assay: In vitro cytotoxicity against […] human melanoma cancer cell line; type: functional, cell-based
MDA-MB-231 = assay: In vitro cytotoxicity against MDA 231 human breast cancer cell line with EGFR positive erbB3 positive; type: functional, cell-based; how it was run: as §2
MCF7 [3] = assay: In vitro cytotoxicity against MCF-7 human breast cancer cell line with ER positive; type: functional, cell-based; how it was run: as §2
MCF7 [4] = assay: In vitro cytotoxicity against MCF-7/Adr human breast cancer cell line; type: functional, cell-based; how it was run: as §2
PC-3 = assay: In vitro cytotoxicity against PC-3 human prostate cancer cell line; type: functional, cell-based; how it was run: as §2
SK-BR-3 = assay: In vitro cytotoxicity against SKBR 3 human breast cancer cell line with ER negative; type: functional, cell-based; how it was run: as §2
T47D = assay: In vitro cytotoxicity against T47D human breast cancer cell line with ER negative; type: functional, cell-based; how it was run: as §2
WiDr = assay: In vitro cytotoxicity against WiDr human colon cancer cell line; type: functional, cell-based
ZR-75-1 = assay: In vitro cytotoxicity against ZR 75 human breast cancer cell line with ER positive; type: functional, cell-based; how it was run: as §2
MDA-MB-468 [5] = assay: In vitro cytotoxicity against MDA 468 human breast cancer cell line with ER negative EGFR positive; type: functional, cell-based; how it was run: as §1
T-24 = assay: In vitro cytotoxicity against T24 human bladder cancer cell line

IC50 (MDA-MB-468 [1])	IC50 (MCF7 [2])	SMILES	further results
> 10 µM	> 10000 nM	COc1cc2nc(-c3ccc(N)cc3)sc2cc1OC	
< 0.0001 µM	< 0.1 nM	CCc1cc(-c2nc3ccccc3s2)ccc1N	
> 10 µM	> 1000 nM	Nc1ccc(-c2nc3ccc(O)cc3s2)cc1	
> 10 µM	< 0.1 nM	COc1ccc2nc(-c3ccc(N)cc3)sc2c1	
> 10 µM	> 10000 nM	COc1cccc2sc(-c3ccc(N)cc3Cl)nc12	
	> 10000 nM	COc1cc(OC)c2nc(-c3ccc(N)cc3)sc2c1	
	> 10000 nM	Nc1ccc(-c2nc3cc(O)cc(O)c3s2)cc1	
> 0.001 µM	< 10 nM	Cc1cc(-c2nc3ccccc3s2)cc(Cl)c1N	
< 0.001 µM	< 0.1 nM	Nc1ccc(-c2nc3ccccc3s2)cc1	IC50 (A2780): > 30 µM; IC50 (A204): > 30 µM; IC50 (DU-145): > 30 µM; IC50 (HT-29): > 30 µM; IC50 (IGR-37 cell line): > 30 µM; IC50 (MDA-MB-231): 17 nM; IC50 (MCF7 [3]): 0.8 nM; IC50 (MCF7 [4]): > 10 µM; IC50 (PC-3): > 30 µM; IC50 (SK-BR-3): 8.1 nM; IC50 (T47D): > 10 µM; IC50 (WiDr): > 30 µM; IC50 (ZR-75-1): 28 nM; IC50 (MDA-MB-468 [5]): 1.6 nM; IC50 (T-24): > 30 µM
> 10 µM	> 10000 nM	COc1cc(OC)c2sc(-c3ccc(N)cc3)nc2c1	
< 0.0001 µM	< 0.1 nM	COc1ccc2nc(-c3ccc(N)c(I)c3)sc2c1	
> 10 µM	> 0.1 nM	Nc1ccc(-c2nc3ccccc3s2)cc1O	

Further lines, the molecule ahead of its results:

SMILES	IC50 (MDA-MB-468 [1])	IC50 (MCF7 [2])	further results
c1ccc2sc(-c3ccncc3)nc2c1	> 10 µM	> 10000 nM	
Nc1ncc(-c2nc3ccccc3s2)cc1Br	< 0.01 µM	< 10 nM	
Nc1ccc(-c2nc3ccccc3s2)cc1Cl	< 0.1 µM	< 0.1 nM	
c1ccc2sc(-c3ccc(N4CCOCC4)cc3)nc2c1	> 10 µM	> 10000 nM	
c1ccc2sc(-c3ccc(N4CCCC4)cc3)nc2c1		< 1000 nM	
Nc1ccc(-c2nc3ccccc3s2)cn1	> 10 µM	> 10000 nM	
c1ccc2sc(-c3ccc(N4CCCCC4)cc3)nc2c1	> 10 µM	> 10000 nM	
Nc1ccc(-c2nc3ccccc3[nH]2)cc1	> 10 µM	> 1000 nM	
Nc1ccc(-c2nc3cc(OCc4ccccc4)ccc3s2)c(Cl)c1	> 10 µM	> 10000 nM	
Nc1ccc(-c2nc3ccccc3o2)cc1	> 1 µM	< 10 nM	
N#Cc1cc(-c2nc3ccccc3s2)ccc1N		< 10 nM	
